In ChEMBL document CHEMBL5046314, “Repositioning of a Diaminothiazole Series Confirmed to Target the Cyclin-Dependent Kinase CRK12 for Use in the Treatment of African Animal Trypanosomiasis” (J Med Chem, 2022):
Calls of active or inactive are those of the source. The rule behind the calls is not given here.

How the values were obtained:
Trypanosoma vivax [1] = test: Antitrypanosomal activity against bloodstream Trypanosoma vivax STIB 719/ ILRAD 560 infected in NMRI mouse assessed as reduction in parasitemia at 10 mg/kg, sc administered for 4 days; type: functional; parameters: scale not given: the % may be the effect or the level left
Trypanosoma congolense [2] = test: Antitrypanosomal activity against bloodstream Trypanosoma congolense IL3000 infected in NMRI mouse assessed as reduction in parasitemia at 10 mg/kg, sc administered once daily for 4 days; type: functional; parameters: scale not given: the % may be the effect or the level left
Trypanosoma vivax [3] = test: Antitrypanosomal activity against bloodstream Trypanosoma vivax STIB 719/ ILRAD 560 infected in NMRI mouse assessed as reduction in parasitemia at 3 mg/kg, sc administered for 4 days; type: functional; parameters: scale not given: the % may be the effect or the level left; conditions: time 4 day
Trypanosoma vivax [4] = test: Antitrypanosomal activity against bloodstream Trypanosoma vivax STIB 719/ ILRAD 560 infected in NMRI mouse assessed as reduction in parasitemia at 10 mg/kg, sc administered for 2 days; type: functional; parameters: scale not given: the % may be the effect or the level left; conditions: time 2 day
Trypanosoma congolense [5] = test: Antitrypanosomal activity against bloodstream Trypanosoma congolense IL3000 infected in Fulani Zebu cattle assessed as reduction in parasitemia at 10 mg/kg, IM administered as single dose monitered for 100 days; type: functional, organism-based; conditions: time 100.0 day
In short: (§1)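 Female Fulani Zebu cattle infected with the named strain received 10 mg/kg of the free base by IM injection. The vehicle was Kolliphor EL, N-methyl pyrrolidone, 2-pyrrolidone and 11% water. Dosing was once or twice 15 h apart. Saline vehicle controls got 0.2 mL/kg twice, 15 h apart. Animals were followed for 100 days after treatment to score cure.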

Trypanosoma vivax [6] = test: Antitrypanosomal activity against bloodstream Trypanosoma vivax STIB 719/ ILRAD 560 infected in Fulani Zebu cattle assessed as reduction in parasitemia at 10 mg/kg, IM administered as single dose monitered for 100 days; type: functional, organism-based; conditions: time 100.0 day; in short: as §1
Trypanosoma vivax [7] = test: Antitrypanosomal activity against bloodstream Trypanosoma vivax STIB 719/ ILRAD 560 infected in Fulani Zebu cattle assessed as reduction in parasitemia at 10 mg/kg, IM administered twice daily and measured after for 100 days; type: functional, organism-based; conditions: time 100.0 day; in short: as §1
Trypanosoma vivax [8] = test: Antitrypanosomal activity against bloodstream Trypanosoma vivax STIB 719/ ILRAD 560 infected in Fulani Zebu cattle assessed as reduction in parasitemia at 10 mg/kg, IM administered twice daily and measured after 4 days; type: functional, organism-based; conditions: time 4.0 day
Trypanosoma congolense [9] = test: Antitrypanosomal activity against bloodstream Trypanosoma congolense IL3000 infected in NMRI mouse assessed as reduction in parasitemia at 10 to 100 ng/ml administered via sc implanted ALZET osmotic pumps for 48 hrs; type: functional, organism-based; conditions: dose 10-100 ng/ml
Trypanosoma congolense [10] = test: Antitrypanosomal activity against bloodstream Trypanosoma congolense IL3000 infected in NMRI mouse assessed as reduction in parasitemia at 3 mg/kg, sc administered for 4 days; type: functional; parameters: scale not given: the % may be the effect or the level left; conditions: time 4 day
[11] = system: Trypanosoma brucei brucei; test: Antitrypanosomal activity against bloodstream Trypanosoma brucei brucei infected in NMRI mouse assessed as parasite growth inhibition at 3 mg/kg, po BID for 4 days; type: functional; parameters: scale not given: the % may be the effect or the level left; conditions: time 4 day
Trypanosoma vivax [12] = test: Antitrypanosomal activity against bloodstream Trypanosoma vivax STIB 719/ ILRAD 560 infected in NMRI mouse assessed as reduction in parasitemia at 10 mg/kg, sc BID for 4 days and measured twice a week for 21 days; type: functional; parameters: scale not given: the % may be the effect or the level left; conditions: time 21 day
Trypanosoma vivax [13] = test: Antitrypanosomal activity against bloodstream Trypanosoma vivax STIB 719/ ILRAD 560 infected in NMRI mouse assessed as reduction in parasitemia at 30 mg/kg, sc administered as single dose and measured twice a week for 21 days; type: functional; parameters: scale not given: the % may be the effect or the level left; conditions: time 21 day
Trypanosoma congolense [14] = test: Antitrypanosomal activity against bloodstream Trypanosoma congolense KONT 2/133 infected in Friesian-Holstein calf assessed as reduction in parasitemia at 5 mg/kg, sc BID and measured after 3 days; type: functional, organism-based; conditions: time 3.0 day
Trypanosoma vivax [15] = test: Antitrypanosomal activity against bloodstream Trypanosoma vivax STIB 719/ ILRAD 560 infected in NMRI mouse assessed as reduction in parasitemia at 3 mg/kg, sc QD for 4 days and measured twice a week for 21 days; parameters: scale not given: the % may be the effect or the level left; conditions: time 21 day

For CC(C)CS(=O)(=O)N[C@H]1CC[C@H](Nc2nc(N)c(C(=O)c3c(F)cc(CN4CCCC4)cc3F)s2)CC1.Cl, the Activity (Trypanosoma vivax [1]; time 4 day) was 100%.

For CC(C)CS(=O)(=O)N[C@H]1CC[C@H](Nc2nc(N)c(C(=O)c3c(F)cc(CN(C)C)cc3F)s2)CC1, the Activity (Trypanosoma congolense [2]; time 4 day) was 100%, the Activity (Trypanosoma vivax [3]) was 100% and the Activity (Trypanosoma vivax [1]; time 4 day) was 100%. For the same compound, the Activity (Trypanosoma vivax [4]) was 100%, the Activity (Trypanosoma congolense [5]) was “inactive” and the Activity (Trypanosoma vivax [6]) was “inactive”. For the same compound, the Activity (Trypanosoma vivax [7]) was “inactive”, the Activity (Trypanosoma vivax [8]) was “inactive” and the Activity (Trypanosoma congolense [9]) was “Active”.

In the case of CC(C)CS(=O)(=O)N[C@H]1CC[C@H](Nc2nc(N)c(C(=O)c3c(F)cc(CN4CCN(C)CC4)cc3F)s2)CC1, the Activity (Trypanosoma vivax [1]; time 4.0 day) is reported as “inactive”.

Compound CNCc1cc(F)c(C(=O)c2sc(N[C@H]3CC[C@H](NS(=O)(=O)CC(C)C)CC3)nc2N)c(F)c1.Cl has an Activity (Trypanosoma congolense [2]; time 4 day) of 100% and an Activity (Trypanosoma vivax [1]; time 4 day) of 100%.

With CC(C)CS(=O)(=O)N[C@H]1CC[C@H](Nc2nc(N)c(C(=O)c3c(F)cc(CN4CCOCC4)cc3F)s2)CC1 the Activity (Trypanosoma congolense [2]; time 4.0 day) was “inactive” and the Activity (Trypanosoma vivax [1]; time 4.0 day) was “inactive”.

CC(C)CS(=O)(=O)N[C@H]1CC[C@H](Nc2nc(N)c(C(=O)c3c(Cl)cccc3Cl)s2)CC1 gave an Activity (Trypanosoma vivax [3]) of 100% and an Activity (Trypanosoma congolense [10]) of 100%.

Work on CC(C)CS(=O)(=O)N[C@H]1CC[C@H](Nc2nc(N)c(C(=O)c3c(F)cccc3F)s2)CC1 yielded an Activity [11] of 100%, an Activity (Trypanosoma vivax [12]) of 100% and an Activity (Trypanosoma vivax [13]) of 100%. The Activity (Trypanosoma congolense [14]) was “Active” and the Activity (Trypanosoma vivax [15]) was 100%.
